In general, ΔTm refers to the change in melting temperature against a reference sample. As a reminder, the IC50 is the concentration needed to halve the response being measured. For orientation: EC50 means the midpoint of the concentration-response curve. A low value points to higher potency in that assay. Usually MIC stands for the least concentration at which growth counts as inhibited.

The nature of assay [1]: Binding affinity to DNA dodecamer complex (CGCGAATTCGCG)2 (unknown origin) assessed as change in melting temperature by differential scanning calorimetry. In general terms: DSC measures the heat that a sample takes up or gives off during a temperature scan.
Assay [2] is described as follows: Inhibition of Staphylococcus aureus UPPS using FPP/IPP as substrate by spectrophotometry. An outline of the steps:
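Continuous spectrophotometric assay following UPPS-catalysed condensation of FPP with IPP. IC50 from fit of inhibition data to rectangular hyperbolic dose-response function.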

A further assay has as its system Escherichia coli. The assay can be described thus: Antimicrobial activity against Escherichia coli K-12 after 3 hrs by broth microdilution method. The format is functional, organism-based. Conditions: K-12, 3 h.
Assay [3] is described as follows: Inhibition of Escherichia coli UPPS using FPP/IPP as substrate by spectrophotometry.
The subject of assay [4] is Staphylococcus aureus. The assay can be described thus: Antimicrobial activity against Staphylococcus aureus Newman after 9 hrs by spectrophotometry. It counts as functional, organism-based.
A short description of assay [5]: Inhibition of FPPS (unknown origin).
Assay [6] in a line: Inhibition of Staphylococcus aureus UPPS. A digest of the protocol:
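Continuous spectrophotometric assay following UPPS-catalysed condensation of FPP with IPP. Reaction contained 400 µM MESG, 25 µM IPP, 2.5 µM FPP, […] pH 7.5, 0.01% Triton X-100 and 1 mM MgCl2. IC50 from fit of inhibition data to rectangular hyperbolic dose-response function.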

Assay [7] deals with Staphylococcus aureus. The assay can be described thus: Antimicrobial activity against Staphylococcus aureus assessed as fractional Inhibitory concentration index. It counts as functional.
The subject of assay [8] is Staphylococcus aureus. The assay can be described thus: Antimicrobial activity against Staphylococcus aureus. It counts as functional.

The structures appear in SMILES notation. Converted amounts (≈) assume the structure as drawn.

As for `c1cc2cc(-c3ccc(-c4cc5ccc(C6=NCCN6)cc5[nH]4)cc3)[nH]c2cc1C1=NCCN1`, the ΔTm in [1] was determined as 16 °C. The IC50 in assay [2] was 1.7 µM; in assay [3], 0.36 µM. Moreover, the EC50 came to 0.33 µM in the assay on Escherichia coli and 0.029 µM with Staphylococcus aureus [4].
The like results for `N=C(N)c1ccc(OCCCCCOc2ccc(C(=N)N)cc2)cc1` [PENTAMIDINE] were, in that order, 2.7 °C, 240 µM, 400 µM, 12 µM and 4.2 µM.
The matching figures for `S=C(Nc1cccc(C2=NCCN2)c1)c1ccc(-c2ccc(C(=S)Nc3cccc(C4=NCCN4)c3)cc2)cc1`: 7.1 °C, 3.5 µM, 9.2 µM, 58 µM and 3 µM.
As for `O=C(Nc1cccc(O[C@@H]2O[C@H](CO)[C@@H](O)[C@H](O)[C@H]2O)c1)c1ccc(-c2ccc(C(=O)Nc3cccc(C4=NCCN4)c3)cc2)cc1`, in assay [1], the ΔTm came out at 5.8 °C. Besides, the IC50 in assay [2] turned out to be 530 µM; in [3], 380 µM. Also, the half-maximal effective concentration (EC50) was over 1500 µM in the assay on Escherichia coli and 570 µM in the assay with Staphylococcus aureus [4].
Take `O=C(Nc1cccc(C2=NCCN2)c1)c1ccc(-c2ccc(C(=O)Nc3cccc(C4=NCCN4)c3)cc2)cc1`: the IC50 in assay [5] came to 2 µM; in [6], 0.1 µM. Moreover, the ΔTm in assay [1] worked out at 11 °C. Besides, the “fractional inhibitory concentration index (FICI)” value in the assay on Staphylococcus aureus [7] was found to be 0.25. In the assay on Staphylococcus aureus [8], this compound yielded an MIC of 0.25 µg/mL (≈ 0.473 µM).
As to `OC[C@H]1O[C@@H](Oc2cccc(C#Cc3ccc(C#Cc4cccc(C5=NCCN5)c4)cc3)c2)[C@H](O)[C@@H](O)[C@@H]1O`, in [1], the ΔTm is -1.2 °C. Further, the IC50 was 5.6 µM in [2] and 14 µM in [3]. The EC50 was found to be 900 µM in the assay on Escherichia coli and 380 µM with Staphylococcus aureus [4].
The matching figures for `O=P(O)(O)C(O)(Cc1cccc(-c2cccc(NS(=O)(=O)c3cccc(S(=O)(=O)Nc4cccc(-c5cccc(CC(O)(P(=O)(O)O)P(=O)(O)O)c5)c4)c3)c2)c1)P(=O)(O)O`: -1 °C, 0.39 µM, 0.36 µM, over 1500 µM and 100 µM.
The like results for `Cn1cc(NC(=O)c2cc(NC(=O)CNC(=N)N)cn2C)cc1C(=O)NCCC(=N)N` [NETROPSIN] were, in that order, 16 °C, 1000 µM, 1400 µM, 570 µM and 11 µM.
The like results for `COc1cccc(NC(=O)c2ccc(-c3ccc(C(=O)Nc4cccc(C5=NCCN5)c4)cc3)cc2)c1` were, in that order, 5.2 °C, 2.1 µM, 9.4 µM, 570 µM and 7.7 µM.
Consider `C(=C\c1cc2ccc(C3=NCCN3)cc2[nH]1)/c1cc2ccc(C3=NCCN3)cc2[nH]1`, for which the ΔTm in assay [1] is 20 °C. Also, the IC50 in assay [2] was found to be 5.1 µM; in assay [3], 12 µM. Moreover, the EC50 was 1.2 µM with Escherichia coli and 0.11 µM with Staphylococcus aureus [4].
For the compound `CCCCCCOc1cccc(NC(=O)c2ccc(-c3ccc(C(=O)Nc4cccc(C5=NCCN5)c4)cc3)cc2)c1`, the thermal shift (ΔTm) in assay [1] stood at 0.7 °C. Moreover, the results for the IC50 in assay [2] and in assay [3] were 8.9 µM and 25 µM, respectively. The EC50 in the assay with Escherichia coli is over 1500 µM; in the assay with Staphylococcus aureus [4], 280 µM.
The matching figures for `c1cc2cc(-c3ccc(-c4cc5ccc(C6=NCCCN6)cc5[nH]4)cc3)[nH]c2cc1C1=NCCCN1`: 24 °C, 0.47 µM, 0.68 µM, 0.24 µM and 0.028 µM.
The matching figures for `NCCc1cc(Br)cc(C#Cc2cccc(C#Cc3cc(Br)cc(CCN)c3)c2)c1`: -0.1 °C, 1.4 µM, 6.1 µM, 0.97 µM and 7.6 µM.
The matching figures for `O=C(Nc1cccc(C2=NCCCN2)c1)c1ccc(-c2ccc(C(=O)Nc3cccc(C4=NCCCN4)c3)cc2)cc1`: 10 °C, 4.5 µM, 5.5 µM, 0.66 µM and 0.23 µM.
In the case of `O=C(Nc1ccc(C2=NCCN2)cc1)c1ccc(C(=O)Nc2ccc(C3=NCCN3)cc2)c([N+](=O)[O-])c1`, the shift in melting temperature (ΔTm) in [1] came out at 3.9 °C. Further, the values for the IC50 in assay [2] and in assay [3] were 4.9 µM and 4.8 µM, respectively. The EC50 is 14 µM in the assay with Escherichia coli and 28 µM with Staphylococcus aureus [4].
The like results for `O=C(Nc1cccc(Oc2ccccc2)c1)c1ccc(-c2ccc(C(=O)Nc3cccc(C4=NCCN4)c3)cc2)cc1` were, in that order, 0.6 °C, 5.7 µM, 11 µM, over 1500 µM and 10 µM.

The record behind these values is ChEMBL document CHEMBL3407437, “Antibacterial drug leads: DNA and enzyme multitargeting” (J Med Chem, 2015).
